Results on one molecule are retold here after ChEMBL document CHEMBL1687724, “Roles of NF-kappaB activation and peroxisome proliferator-activated receptor gamma inhibition in the effect of rifampin on inducible nitric oxide synthase transcription in human lung epithelial cells” (Antimicrob Agents Chemother, 2009).

As usually defined, the Cmax is the peak of the concentration-time curve.

In series [1] the test system is A549. Kind of series: Effect on STAT-1 phosphorylation in human A549 cells assessed as increase in IL1-beta, TNF-alpha and IFN-gamma-induced phosphorylation at 50 ug/ml after 15 to 30 mins by Western immunoblotting analysis. Type of series: functional, cell-based. The essentials:
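A549 cells starved 24 h in serum- and antibiotic-free medium, treated with cytokine mix (IL-1β, TNF-α, IFN-γ) ± rifampin; total lysates immunoblotted (10% SDS-PAGE, PVDF) with rabbit anti-phospho-STAT-1; ECL detection with densitometry.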

Series [2] relates to A549. The series is described as follows: Effect on p38 phosphorylation in human A549 cells assessed as increase in IL1-beta, TNF-alpha and IFN-gamma-induced phosphorylation at 50 ug/ml after 15 to 30 mins by Western immunoblotting analysis. Type of series: functional, cell-based. The essentials: (§1)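 A549 cells serum/antibiotic-starved 24 h, then given cytokine mix (IL-1β, TNF-α, IFN-γ) with or without rifampin (50 μg/ml); total lysates at 15, 30, 60 min; 20–30 μg protein on 10% SDS-PAGE, immunoblotted for phospho-ERK1/2, phospho-JNK, phospho-p38 and total forms; ECL detection, densitometry.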
(A western blot detects proteins with antibodies after separation by electrophoresis.)

The test system of series [3] is A549. The series is described as follows: Effect on JNK phosphorylation in human A549 cells assessed as increase in IL1-beta, TNF-alpha and IFN-gamma-induced phosphorylation at 50 ug/ml after 15 to 30 mins by Western immunoblotting analysis. Type of series: functional, cell-based. In outline:
as §1

Series [4] relates to A549. Kind of series: Effect on ERK1/2 phosphorylation in human A549 cells assessed as increase in IL1-beta, TNF-alpha and IFN-gamma-induced phosphorylation at 50 ug/ml after 15 to 30 mins by Western immunoblotting analysis. The class given is functional, cell-based. In outline:
as §1

Series [5] has as its target Nitric oxide synthase, inducible (Homo sapiens) (UniProt P35228). Kind of series: Effect on iNOS in human A549 cells assessed as increase in iNOS mRNA expression at 50 ug/ml after 19 hrs by TaqMan real-time RT-PCR relative to control. The class given is cell-based. The essentials: (§2)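 A549 cells starved 24 h, then 19 h with cytokine mix (100 ng/ml each) ± rifampin 10 or 50 μg/ml (DMSO stock diluted ≥1:1,000); 2 μg total RNA reverse transcribed (random hexamers), iNOS by TaqMan real-time RT-PCR normalized to β-actin; medium-only control set to 1; four experiments, mean ± SEM.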

In series [6] the test system is A549. The series is described as follows: Induction of iNOS expression in human A549 cells at 25 to 50 ug/ml by Western blot analysis in presence of IFN-gamma. The class given is functional, cell-based. In outline:
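A549 cells starved 24 h, then given rifampin with IFN-γ, each agent alone, or cytokine mix; total cell extracts prepared 20 h after stimulation and immunoblotted with rabbit anti-iNOS, ECL detection.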

Series [7] relates to A549. The series is described as follows: Induction of iNOS expression in human A549 cells at 25 to 50 ug/ml by Western blot analysis. Type of series: functional, cell-based.
Series [8] deals with A549. Kind of series: Induction of NF-kappaB activation in human A549 cells assessed as fold increase in NF-kappaB/DNA binding at 50 ug/ml by electrophoretic mobility shift assay. Type of series: functional, cell-based. In outline:
(§3)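 Nuclear extracts from A549 cells 2 h after cytokine mix (IL-1β, TNF-α, IFN-γ) ± rifampin 50 μg/ml; 2 μl extract bound to biotin-labeled NF-κB consensus probe, 5% native PAGE in TBE, streptavidin-HRP chemiluminescence; specificity checked with cold NF-κB oligonucleotide.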
On the technique in general: Mobility shift assays separate free from complexed probe on a gel.

Series [9] concerns A549. Kind of series: Induction of NF-kappaB activation in IL1-beta, TNF-alpha and IFN-gamma-stimulated human A549 cells assessed as fold increase in NF-kappaB/DNA binding at 50 ug/ml by electrophoretic mobility shift assay. The class given is functional. The essentials: as §3
For series [10], the system named is A549. The series is described as follows: Effect on NF-kappaB activation in human A549 cells assessed as degradation of inhibitory subunit IkappaB after 30 mins at 50 ug/ml by Western blot analysis. The class given is functional, cell-based. The essentials: (§4)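 A549 cells (2 × 10⁶/dish) starved 24 h, then exposed to cytokine mix (100 ng/ml each) ± rifampin 50 μg/ml, or rifampin alone; lysates taken over time (30 min to 3 h), 20–30 μg protein immunoblotted for IκB, ECL detection, densitometry; three experiments.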

In series [11] the test system is A549. The series is described as follows: Effect on NF-kappaB activation in 100 ng/ml IL-1beta, TNF-alpha and IFN-gamma-stimulated human A549 cells assessed as degradation of inhibitory subunit IkappaB measured upto 3 hrs at 50 ug/ml by Western blot analysis. Type of series: functional, cell-based. The essentials: as §4
For series [12], the system named is A549. The series is described as follows: Effect on NF-kappaB activation in 100 ng/ml IL-1beta, TNF-alpha and IFN-gamma-stimulated human A549 cells assessed as degradation of inhibitory subunit IkappaB at 50 ug/ml by Western blot analysis. Type of series: functional, cell-based. The essentials:
as §4

Series [13] has as its system A549. Kind of series: Effect on iNOS expression in human A549 cells assessed as fold increase in 100 ng/ml IL1-beta, TNF-alpha and IFN-gamma-stimulated iNOS mRNA expression at 50 ug/ml after 19 hrs by TaqMan real-time RT-PCR relative to control. Type of series: functional. The essentials:
as §2
For orientation: Quantitative PCR measures a nucleic acid by following its amplification.

Series [14] concerns A549. The series is described as follows: Effect on iNOS expression in human A549 cells assessed as fold increase in 100 ng/ml IL1-beta, TNF-alpha and IFN-gamma-stimulated iNOS mRNA expression at 10 ug/ml after 19 hrs by TaqMan real-time RT-PCR relative to control. The class given is functional. The essentials: as §2
In series [15] the test system is A549. The series is described as follows: Reduction in PPARgamma expression in human A549 cells assessed as increase in 100 ng/ml IL1-beta, TNF-alpha and IFN-gamma-induced PPARgamma down regulation normalized to beta-actin expression level at 50 ug/ml by Western blot analysis. Type of series: functional, cell-based. The essentials: (§5)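 A549 cells starved 24 h, then 24 h with medium, cytokine mix (100 ng/ml each), or mix plus graded rifampin; whole-cell extracts immunoblotted with mouse anti-PPARγ, signal normalized to β-actin by densitometry; five experiments, mean ± SEM, unpaired t test.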

Series [16] deals with A549. Kind of series: Effect on PPARgamma expression in human A549 cells assessed as decrease in PPARgamma expression normalized to beta-actin expression level at 50 ug/ml by Western blot analysis. The class given is functional, cell-based. The essentials:
as §5

Another series concerns HT-29. The series is described as follows: Effect on iNOS expression in human HT-29 cells assessed as increase in 100 ng/ml IL1-beta, TNF-alpha and IFN-gamma-stimulated iNOS […] expression normalized to beta-actin expression level at 10 to 50 ug/ml after 24 hrs by Western blot analysis. Type of series: functional, cell-based.
Another series has as its system DLD-1. Kind of series: Effect on iNOS expression in human DLD1 cells assessed as increase in 100 ng/ml IL1-beta, TNF-alpha and IFN-gamma-stimulated iNOS […] expression normalized to beta-actin expression level at 10 to 50 ug/ml after 24 hrs by Western blot analysis. The class given is functional, cell-based.
Series [17] is described as follows: Cmax in serum of human patient undergoing fibre-optic bronchoscopy at 600 mg, po administered as single dose. Type of series: ADME, organism-based. Further details: dose 600 mg, route oral.

Active and inactive are the calls of the source. The rule behind the calls is not given here.

Nitric oxide synthase, inducible (Homo sapiens), sequence (P35228 whole entry): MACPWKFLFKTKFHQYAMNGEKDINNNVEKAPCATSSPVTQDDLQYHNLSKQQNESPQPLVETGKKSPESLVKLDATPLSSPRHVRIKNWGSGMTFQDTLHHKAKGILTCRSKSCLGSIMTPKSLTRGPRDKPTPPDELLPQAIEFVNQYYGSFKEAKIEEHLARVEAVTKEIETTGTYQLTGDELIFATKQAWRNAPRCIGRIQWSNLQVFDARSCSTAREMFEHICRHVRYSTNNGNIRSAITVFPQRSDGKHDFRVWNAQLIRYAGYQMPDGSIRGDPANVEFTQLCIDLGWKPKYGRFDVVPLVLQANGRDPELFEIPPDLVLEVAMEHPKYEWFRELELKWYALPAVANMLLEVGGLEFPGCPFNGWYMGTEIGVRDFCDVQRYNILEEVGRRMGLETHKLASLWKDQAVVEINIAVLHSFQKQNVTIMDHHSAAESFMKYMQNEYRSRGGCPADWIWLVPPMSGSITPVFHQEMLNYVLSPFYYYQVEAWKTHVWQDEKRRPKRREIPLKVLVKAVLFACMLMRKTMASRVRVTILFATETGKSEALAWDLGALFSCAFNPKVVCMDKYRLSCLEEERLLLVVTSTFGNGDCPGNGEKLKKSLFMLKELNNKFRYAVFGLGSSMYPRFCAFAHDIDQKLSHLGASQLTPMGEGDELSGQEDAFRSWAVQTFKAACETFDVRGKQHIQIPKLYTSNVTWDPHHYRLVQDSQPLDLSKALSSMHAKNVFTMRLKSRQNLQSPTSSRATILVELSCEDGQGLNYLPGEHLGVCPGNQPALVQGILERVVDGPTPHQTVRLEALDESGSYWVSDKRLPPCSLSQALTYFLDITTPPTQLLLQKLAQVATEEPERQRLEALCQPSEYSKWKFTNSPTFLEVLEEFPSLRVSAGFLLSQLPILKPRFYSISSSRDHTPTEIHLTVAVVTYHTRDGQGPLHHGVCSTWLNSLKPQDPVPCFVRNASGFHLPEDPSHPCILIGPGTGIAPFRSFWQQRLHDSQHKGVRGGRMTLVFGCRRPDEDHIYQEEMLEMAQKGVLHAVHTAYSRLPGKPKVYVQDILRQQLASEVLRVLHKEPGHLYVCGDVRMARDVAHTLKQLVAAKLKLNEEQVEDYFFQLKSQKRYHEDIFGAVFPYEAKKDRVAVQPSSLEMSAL

For the molecule `CO[C@H]1/C=C/O[C@@]2(C)Oc3c(C)c(O)c4c(O)c(c(/C=N/N5CCN(C)CC5)c(O)c4c3C2=O)NC(=O)/C(C)=C\C=C\[C@H](C)[C@H](O)[C@@H](C)[C@@H](O)[C@@H](C)[C@H](OC(C)=O)[C@@H]1C` [RIFAMPIN], the result (with A549 [1]; with A549 [2]; with A549 [3]; in the series with A549 [4]; in [5]; with A549 [7]) was inactive. Also, the outcome with A549 [16] and in the series with DLD-1 was inactive. For the same molecule, the outcome in the series with A549 [6], in the series on A549 [8], in the series with A549 [10], with A549 [11], with A549 [12] and in the series with A549 [15] was Active. The figures for the “fold change (FC)” value in the series on A549 [9], in the series with A549 [13] and in the series with A549 [14] were 2.1, 4 and 1.9, respectively. Further, the Activity result in the series with HT-29 was “Dose-dependent effect”. Besides, the concentration in series [17] peaked (Cmax) at 15000 ng/mL.
